Most compounds without a hit are left out; they make up all but 3.5% or so of the library.
RGS4 inh: human RGS4 inhibition. HEK293 M3R/RGS4 inducible, Fluo-4 calcium flux; stronger effect = higher value; triggered by carbachol at its EC20. P49798. hit rate 0.45% among 310,000. B-score at 10 µM;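 active means B-score, a plate-corrected calcium signal, over three deviations above library mean, with baseline fluorescence within five deviations of library mean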;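 further: RGS4 expression induced by doxycycline in cells with stable M3 receptor; B-score is computed from the integrated fluorescence ratio over baseline after carbachol; higher B-score means a larger calcium signal and so more RGS4 inhibition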
Target sequence (P49798 whole entry, looked up): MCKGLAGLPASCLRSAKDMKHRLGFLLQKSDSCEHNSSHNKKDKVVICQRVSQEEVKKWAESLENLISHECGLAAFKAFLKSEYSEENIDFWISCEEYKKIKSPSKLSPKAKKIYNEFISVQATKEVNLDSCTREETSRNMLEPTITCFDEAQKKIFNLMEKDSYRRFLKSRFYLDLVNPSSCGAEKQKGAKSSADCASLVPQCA
MrgX1 antag: human MrgX1 receptor antagonism, primary screen; B-score at 10 µM; hit rate 1.3% among 310,000; Q96LB2; MRGX1-HEK293 calcium flux, Fluo-4, BAM8-22 antagonism; stronger effect = lower value;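 active means calcium-response B-score plate-corrected more than 3 library SD below zero, starting fluorescence within 5 deviations, no agonist response on first addition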;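 further: peak minus trough fluorescence over baseline after final BAM8-22 challenge near maximal dose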
Target sequence (Q96LB2 whole entry, looked up): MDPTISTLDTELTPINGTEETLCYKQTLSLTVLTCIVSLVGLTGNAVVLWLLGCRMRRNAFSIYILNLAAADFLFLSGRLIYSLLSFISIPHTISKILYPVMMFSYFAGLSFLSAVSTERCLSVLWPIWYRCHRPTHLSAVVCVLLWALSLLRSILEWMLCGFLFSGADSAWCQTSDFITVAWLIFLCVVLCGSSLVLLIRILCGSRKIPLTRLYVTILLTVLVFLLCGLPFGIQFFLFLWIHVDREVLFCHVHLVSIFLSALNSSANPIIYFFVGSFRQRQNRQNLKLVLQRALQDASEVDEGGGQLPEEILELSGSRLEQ
MrgX1 agonist: activates human MrgX1 receptor signaling | MrgX1-HEK293 cells, Fluo-4 calcium fluorescence, agonist mode; stronger effect = higher value | B-score at 10 µM | hit rate 0.44% among 310,000 | AID 588627;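 active means calcium response B-score plate-corrected fluorescence ratio at least 3 library SD, with starting fluorescence B-score inside 5 SD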
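Assay system: MrgX1-expressing HEK293 cells / Amount: fifteen thousand cells per well / Doses: test compound in the initial addition of three / Timing: cells plated overnight, dye loaded 0.5 h 37 °C, 0.5 h room temperature / Technique: kinetic calcium dye fluorescence, Fluo-4 NW / Control set: positive and negative controls per plate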
RGS4 pot: RGS4 potentiation or activation. AID 463111. B-score at 10 µM. HEK293 M3R/inducible RGS4, carbachol calcium flux Fluo4; stronger effect = lower value. hit rate 0.92% among 310,000;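 active means B-score of the integrated calcium signal more than 4 SD below the library mean, with starting fluorescence not abnormally high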;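 further: negative B-score means reduced calcium response which marks RGS4 activation or potentiation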
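test system = HEK293 cells with stable M3R and inducible RGS4 | schedule = recording 10 s baseline at 1 Hz, 100 s post-agonist | technique = Fluo4-AM (2 µM) calcium-flux fluorescence, kinetic read | measure = Agonist-evoked peak-minus-minimum fluorescence over baseline, integrated ratio, B score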
MrgX1 allo act: human MrgX1 positive allosteric modulation, primary screen; Q96LB2; MrgX1-HEK293, Fluo-4 calcium flux, FDSS; stronger effect = higher value; B-score at 10 µM; hit rate 0.63% among 310,000;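 active means plate-corrected calcium response at least 3 library SD above typical, normal starting fluorescence, not activating the receptor alone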;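 further: compound read alongside a low EC10 to EC30 dose of BAM8-22 agonist; peak minus trough fluorescence over baseline measured at the second addition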
RGS4 block valid: validation of RGS4 inhibitors | hit rate 65% among 1,700 | HEK293 M3R/RGS4, carbachol calcium Fluo-4 fluorescence; carbachol added at its EC20; 0 = buffer wells, 100 = carbachol control | shares compounds with RGS4 inh | calcium response, % at 10 µM;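 active means duplicate-averaged calcium response above the buffer-only control mean plus 5 SD of those controls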;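 further: integrated fluorescence ratio F max minus min over baseline F0; higher response in RGS4-induced cells means RGS4 inhibition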
M3R Ca ctr: counter-screen for RGS4 inhibitors: effect in non-induced cells. hit rate 20% among 1,900. HEK293 M3R non-induced, carbachol calcium Fluo-4; submaximal (EC20) carbachol stimulus; buffer wells 0%, carbachol control wells 100%. activity (percent), % at 10 µM. shares compounds with RGS4 inh; call rule not given here;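 further: RGS4 induction absent so cells express M3R without RGS4; higher means more calcium signal and flags a non-specific hit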
M3R basal Ca ctr: second counter-screen for RGS4 inhibitors: non-induced cells without carbachol. hit rate 22% among 1,900. shares compounds with RGS4 inh. AID 493001. HEK293 M3R/RGS4 non-induced, Fluo-4 calcium, no carbachol; normalised: buffer wells 0%, carbachol wells 100%. calcium response (agonist-mode artifact), % at 10 µM;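 active means duplicate-averaged calcium rise in uninduced cells above buffer wells' mean plus 5 SD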
MrgX1 ag confirm: confirmation of human MrgX1 receptor agonists; shares compounds with MrgX1 agonist; MrgX1-HEK293, Fluo-4 calcium fluorescence, FDSS; activation, % at 10 µM; hit rate 78% among 600; AID 602412;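 active means calcium signal rise, corrected for plate position, at least 3 library SD high, with starting brightness within 5 such deviations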
MrgX1 antag conf: reconfirmed antagonist of human MrgX1 receptor signaling; shares compounds with MrgX1 antag; MrgX1-HEK293, BAM8-22 calcium flux, Fluo-4; stronger effect = lower value; remaining BAM8-22 calcium response % of control (stronger effect = lower value), % at 10 µM; hit rate 19% among 2,300;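 active means remaining agonist calcium response no higher than 100% minus 3 SD of agonist-only control wells, with starting fluorescence near control levels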;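 further: agonist BAM8-22 given at a near maximal EC90 to ECmax level; peak minus minimum fluorescence divided by baseline after agonist addition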
HEK293 Ca flux: activity in parental HEK293 cells lacking MrgX1; AID 624111; fluorescence ratio F(max-min)/F0 at 10 µM; shares compounds with MrgX1 antag; Fluo-4 calcium fluorescence, FDSS; hit rate 2% among 4,000;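 active means duplicate-averaged calcium fluorescence ratio at least three times the standard deviation of buffer wells, a nonspecific response in parental cells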
HEK293 Ca counter: MrgX1 allosteric activator counter-screen hit in parental HEK293 cells; shares compounds with MrgX1 antag; parental HEK293 calcium flux, Fluo-4 fluorescence ratio; stronger effect = higher value; fluorescence ratio F(max-min)/F0 at 10 µM; hit rate 0.4% among 4,000;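 active means calcium fluorescence ratio, averaged over duplicates, at least 3 SD of the buffer-well ratio, meaning a nonspecific response in receptor-free cells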;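 further: untransfected parental HEK293 lacking MrgX1 used as counterscreen for MrgX1 allosteric activators; fluorescence change taken during the second addition on a kinetic imager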
HEK293 Ca cntr2: MrgX1 activator counter-screen hit in parental HEK293 cells; hit rate 8.7% among 4,000; shares compounds with MrgX1 antag; fluorescence ratio F(max-min)/F0 at 10 µM; Fluo-4 calcium fluorescence (FDSS); stronger effect = higher value; AID 624115;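 active means calcium fluorescence ratio at least three times the spread of buffer wells, meaning a non-specific response in parental cells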
Of the large screens only hits and unclear results are named; the others gave an inactive call (follow-up assays come after a bar, where shown).

CC(/C=N/NC(=O)c1n[nH]c2c1CCC2)=C\c1ccccc1	none | RGS4 block valid inactive | M3R Ca ctr inactive | M3R basal Ca ctr inactive
CC(=O)N1CC(=O)N=C1SCC(=O)Nc1nc(C)c(-c2ccccc2)s1	none | RGS4 block valid inactive | M3R Ca ctr inactive | M3R basal Ca ctr inactive
Cc1ccc(C)c(CN2CCC(CNC(=O)Nc3ccc(Cl)cc3)CC2)c1	none
Cc1c(Cl)ccc2c1NC(=O)[C@]21N[C@@H](Cc2ccccc2)[C@H]2C(=O)N(c3ccc(F)cc3)C(=O)[C@H]21	RGS4 inh 4.89, MrgX1 agonist 26.6 | RGS4 block valid 27.0% | M3R Ca ctr inactive | M3R basal Ca ctr 20.0% | MrgX1 ag confirm inactive | HEK293 Ca flux inactive | HEK293 Ca counter inactive | HEK293 Ca cntr2 inactive
O=C(CCN1CCc2ccccc2CC1)c1ccc2c(c1)OCCO2	RGS4 inh 13.3, MrgX1 agonist 38.4 | RGS4 block valid 19.5% | M3R Ca ctr inactive | M3R basal Ca ctr 26.5% | MrgX1 ag confirm 135.9% | HEK293 Ca flux inactive | HEK293 Ca counter inactive | HEK293 Ca cntr2 inactive
C(=N\Nc1nc(-c2ccccc2)cs1)/c1cccnc1	none | RGS4 block valid inactive | M3R Ca ctr inactive | M3R basal Ca ctr inactive
COc1cc(CNc2ccc(N3CCCC3)cc2)cc(Cl)c1OC	MrgX1 antag -6.07 | M3R Ca ctr 33.0% | M3R basal Ca ctr inactive | MrgX1 antag conf inactive | HEK293 Ca flux inactive | HEK293 Ca counter inactive | HEK293 Ca cntr2 inactive
CC(=O)NCc1ccc(C(=O)CCl)cc1	RGS4 inh 6.7, MrgX1 agonist 35 | RGS4 block valid 40% | M3R Ca ctr inactive | M3R basal Ca ctr 9.5% | MrgX1 ag confirm 197% | HEK293 Ca flux inactive | HEK293 Ca counter inactive | HEK293 Ca cntr2 inactive
CCN(CC)c1ccc(Nc2cc3n(c(=O)n2)CCc2cc(OC)c(OC)cc2-3)cc1	MrgX1 antag -11.1 | M3R Ca ctr 49.5% | M3R basal Ca ctr inactive | MrgX1 antag conf inactive | HEK293 Ca flux inactive | HEK293 Ca counter inactive | HEK293 Ca cntr2 inactive
O=C(NC(=S)NNC(=O)[C@H]1C[C@@H]1c1ccccc1)c1cccc(F)c1	MrgX1 agonist 159 | MrgX1 ag confirm 600% | HEK293 Ca flux inactive | HEK293 Ca counter inactive | HEK293 Ca cntr2 105
C[C@@H]1CN(Cc2cn(C)nc2-c2cccc(Cl)c2)C[C@H](C)O1	none
CCOCCCNC(=O)CN1C(=O)COc2ccc(S(=O)(=O)N3CCCCCC3)cc21	none | RGS4 block valid inactive | M3R Ca ctr inactive | M3R basal Ca ctr inactive
O=C(Cn1nc(Cl)nc1Cl)c1ccc2c(c1)OCCO2	MrgX1 agonist 53 | MrgX1 ag confirm 194% | HEK293 Ca flux inactive | HEK293 Ca counter inactive | HEK293 Ca cntr2 inactive
COc1ccc(C(=O)CCS(=O)(=O)c2ccc(F)cc2)cc1OC	RGS4 inh 36, MrgX1 agonist 31 | RGS4 block valid 168% | M3R Ca ctr 28% | M3R basal Ca ctr 15% | MrgX1 ag confirm 141% | HEK293 Ca flux inactive | HEK293 Ca counter inactive | HEK293 Ca cntr2 inactive
